One may read the MIC as the least concentration at which growth counts as inhibited. By IC50 is commonly meant the concentration needed to halve the response being measured.

In brackets after ≈: the same amount, converted by molar mass. Activity calls are given as the source filed them. The calls are words filed in the database; no cut-off is given here.

One data set relates to Candida albicans. Briefly: Antifungal activity against Candida albicans assessed as zone of inhibition at 100 ug/ml by agar well diffusion method. It is filed as functional.
Settings: not given
The gist of the method:
(§1)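 For the agar well diffusion screen, samples at 100 µg/mL were made from a stock of 10 mg in 1 mL EtOH diluted 1:1 (v/v) with Mueller-Hinton medium. The zone of inhibition was scored as 5–10 mm poor, 10–15 moderate, 15–20 good and 20–25 very good. Gentamycin and nystatin were the reference drugs. Strains were confirmed at the University of Botswana microbiology laboratory.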
Turning to `CCOC(=O)C1C(=O)C=C(c2ccc(OC)cc2)CC1c1cccc([N+](=O)[O-])c1` (configuration not stated), the outcome was inactive.

For `CCOC(=O)C1C(=O)C=C(c2ccc(Br)cc2)CC1c1cccc([N+](=O)[O-])c1` (configuration not stated), the result was inactive.

`CCOC(=O)C1C(=O)C=C(c2ccc(OC)cc2OC)CC1c1cccc([N+](=O)[O-])c1` (configuration not stated): the outcome was inactive.

Consider `COc1ccc(C2=CC3=NNC(=O)C3C(c3cccc([N+](=O)[O-])c3)C2)c(OC)c1` (configuration not stated), for which the result was inactive.

The test system of a further data set is Candida albicans. Put plainly: Antifungal activity against Candida albicans by agar well diffusion method.
Settings: not given
It is filed as functional. On the technique in general: A growth-free zone around the sample is the usual read-out of agar diffusion tests.
Consider `CCOC(=O)C1C(=O)C=C(c2ccc(OC)cc2)CC1c1cccc([N+](=O)[O-])c1` (configuration not stated), for which the MIC entry is “inactive”.

Take `CCOC(=O)C1C(=O)C=C(c2ccc(Br)cc2)CC1c1cccc([N+](=O)[O-])c1` (configuration not stated): the MIC entry is “inactive”.

Consider `CCOC(=O)C1C(=O)C=C(c2ccc(OC)cc2OC)CC1c1cccc([N+](=O)[O-])c1` (configuration not stated), for which the MIC result is “inactive”.

For `COc1ccc(C2=CC3=NNC(=O)C3C(c3cccc([N+](=O)[O-])c3)C2)c(OC)c1` (configuration not stated), the MIC result is “inactive”.

Another data set has as its system Bacillus subtilis. Briefly: Antimicrobial activity against Bacillus subtilis NCIB 3610 by agar well diffusion method. In kind it is functional. To be noted: subsp. subtilis str. NCIB 3610.
In the case of `CCOC(=O)C1C(=O)C=C(c2ccc(OC)cc2)CC1c1cccc([N+](=O)[O-])c1` (configuration not stated), the MIC entry is “inactive”.

Consider `CCOC(=O)C1C(=O)C=C(c2ccc(Br)cc2)CC1c1cccc([N+](=O)[O-])c1` (configuration not stated), for which the MIC entry is “inactive”.

With `CCOC(=O)C1C(=O)C=C(c2ccc(OC)cc2OC)CC1c1cccc([N+](=O)[O-])c1` (configuration not stated), the MIC entry is “inactive”.

As to `COc1ccc(C2=CC3=NNC(=O)C3C(c3cccc([N+](=O)[O-])c3)C2)c(OC)c1` (configuration not stated), the MIC came out at 2.5 µg/mL (≈ 6.35 µM).

For another data set, the system named is Staphylococcus aureus. Put plainly: Antimicrobial activity against Staphylococcus aureus ATCC 25923 by agar well diffusion method. In kind it is functional.
Settings: not given
In the case of `CCOC(=O)C1C(=O)C=C(c2ccc(OC)cc2)CC1c1cccc([N+](=O)[O-])c1` (configuration not stated), the MIC entry is “inactive”.

Take `CCOC(=O)C1C(=O)C=C(c2ccc(Br)cc2)CC1c1cccc([N+](=O)[O-])c1` (configuration not stated): the MIC result was “inactive”.

On to `CCOC(=O)C1C(=O)C=C(c2ccc(OC)cc2OC)CC1c1cccc([N+](=O)[O-])c1` (configuration not stated), for which the MIC result is “inactive”.

As for `COc1ccc(C2=CC3=NNC(=O)C3C(c3cccc([N+](=O)[O-])c3)C2)c(OC)c1` (configuration not stated), the MIC entry was “inactive”.

Another data set concerns Pseudomonas aeruginosa. Briefly: Antimicrobial activity against Pseudomonas aeruginosa NCIMB 8295 assessed as zone of inhibition at 100 ug/ml by agar well diffusion method. In kind it is functional.
Settings: not given
The gist of the method: as §1
Take `CCOC(=O)C1C(=O)C=C(c2ccc(OC)cc2)CC1c1cccc([N+](=O)[O-])c1` (configuration not stated): the outcome was inactive.

For the compound `CCOC(=O)C1C(=O)C=C(c2ccc(Br)cc2)CC1c1cccc([N+](=O)[O-])c1` (configuration not stated), the result was inactive.

Take `CCOC(=O)C1C(=O)C=C(c2ccc(OC)cc2OC)CC1c1cccc([N+](=O)[O-])c1` (configuration not stated): the outcome was inactive.

Take `COc1ccc(C2=CC3=NNC(=O)C3C(c3cccc([N+](=O)[O-])c3)C2)c(OC)c1` (configuration not stated): the outcome was inactive.

In another data set the test system is Escherichia coli. Briefly: Antimicrobial activity against Escherichia coli ATCC 8739 by agar well diffusion method. It is filed as functional.
Settings: not given
In the case of `CCOC(=O)C1C(=O)C=C(c2ccc(OC)cc2)CC1c1cccc([N+](=O)[O-])c1` (configuration not stated), the MIC entry was “inactive”.

Consider `CCOC(=O)C1C(=O)C=C(c2ccc(Br)cc2)CC1c1cccc([N+](=O)[O-])c1` (configuration not stated), for which the MIC entry was “inactive”.

For the compound `CCOC(=O)C1C(=O)C=C(c2ccc(OC)cc2OC)CC1c1cccc([N+](=O)[O-])c1` (configuration not stated), the MIC entry was “inactive”.

Turning to `COc1ccc(C2=CC3=NNC(=O)C3C(c3cccc([N+](=O)[O-])c3)C2)c(OC)c1` (configuration not stated), the MIC entry was “inactive”.

Another data set concerns Escherichia coli. Briefly: Antimicrobial activity against Escherichia coli ATCC 8739 assessed as zone of inhibition at 100 ug/ml by agar well diffusion method. In kind it is functional.
Settings: not given
An outline of the steps:
as §1
With `CCOC(=O)C1C(=O)C=C(c2ccc(OC)cc2)CC1c1cccc([N+](=O)[O-])c1` (configuration not stated), the outcome was inactive.

As for `CCOC(=O)C1C(=O)C=C(c2ccc(Br)cc2)CC1c1cccc([N+](=O)[O-])c1` (configuration not stated), the result was inactive.

Turning to `CCOC(=O)C1C(=O)C=C(c2ccc(OC)cc2OC)CC1c1cccc([N+](=O)[O-])c1` (configuration not stated), the result was inactive.

In the case of `COc1ccc(C2=CC3=NNC(=O)C3C(c3cccc([N+](=O)[O-])c3)C2)c(OC)c1` (configuration not stated), the result was inactive.

For a further data set, the system named is Staphylococcus aureus. Put plainly: Antimicrobial activity against Staphylococcus aureus ATCC 25923 assessed as zone of inhibition at 100 ug/ml by agar well diffusion method. In kind it is functional.
Settings: not given
An outline of the steps: as §1
For the compound `CCOC(=O)C1C(=O)C=C(c2ccc(OC)cc2)CC1c1cccc([N+](=O)[O-])c1` (configuration not stated), the result was inactive.

Consider `CCOC(=O)C1C(=O)C=C(c2ccc(Br)cc2)CC1c1cccc([N+](=O)[O-])c1` (configuration not stated), for which the result was inactive.

As to `CCOC(=O)C1C(=O)C=C(c2ccc(OC)cc2OC)CC1c1cccc([N+](=O)[O-])c1` (configuration not stated), the outcome was inactive.

On to `COc1ccc(C2=CC3=NNC(=O)C3C(c3cccc([N+](=O)[O-])c3)C2)c(OC)c1` (configuration not stated), for which the result was inactive.

System in the next data set: not listed separately
Briefly: Antioxidant activity assessed as DPPH radical scavenging activity after 3 hrs by spectrophotometry. In kind it is physicochemical.
Settings: not given
The gist of the method:
(§2)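 DPPH (0.51 mM in methanol) was mixed 1:1 by volume with the compound at several concentrations (100, 50, 25 … µg/mL range). Absorbance was read against a control, and % inhibition = (A0−As)/A0 ×100. Readings were taken at 30 min and 3 h, with ascorbic acid as the reference. Triplicate measurements.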
Background: Loss of DPPH colour is used to gauge radical scavenging.
For the compound `CCOC(=O)C1C(=O)C=C(c2ccc(OC)cc2)CC1c1cccc([N+](=O)[O-])c1` (configuration not stated), the IC50 was 98.53 µg/mL (≈ 249 µM).

On to `CCOC(=O)C1C(=O)C=C(c2ccc(Br)cc2)CC1c1cccc([N+](=O)[O-])c1` (configuration not stated), for which the IC50 was found to be 409.1 µg/mL (≈ 921 µM).

For `CCOC(=O)C1C(=O)C=C(c2ccc(OC)cc2OC)CC1c1cccc([N+](=O)[O-])c1` (configuration not stated), the IC50 amounted to 95.43 µg/mL (≈ 224 µM).

On to `COc1ccc(C2=CC3=NNC(=O)C3C(c3cccc([N+](=O)[O-])c3)C2)c(OC)c1` (configuration not stated), for which the IC50 turned out to be 39.67 µg/mL (≈ 101 µM).

For another data set, the system named is Pseudomonas aeruginosa. Briefly: Antimicrobial activity against Pseudomonas aeruginosa NCIMB 8295 by agar well diffusion method. In kind it is functional.
Settings: not given
Regarding `CCOC(=O)C1C(=O)C=C(c2ccc(OC)cc2)CC1c1cccc([N+](=O)[O-])c1` (configuration not stated), the MIC entry is “inactive”.

With `CCOC(=O)C1C(=O)C=C(c2ccc(Br)cc2)CC1c1cccc([N+](=O)[O-])c1` (configuration not stated), the MIC result was “inactive”.

Turning to `CCOC(=O)C1C(=O)C=C(c2ccc(OC)cc2OC)CC1c1cccc([N+](=O)[O-])c1` (configuration not stated), the MIC result is “inactive”.

Regarding `COc1ccc(C2=CC3=NNC(=O)C3C(c3cccc([N+](=O)[O-])c3)C2)c(OC)c1` (configuration not stated), the MIC result was “inactive”.

System in another data set: not listed separately
Briefly: Metal chelating activity of the compound assessed as formation of iron complex after 20 mins by spectrophotometry. It is filed as physicochemical.
Settings: not given
An outline of the steps:
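Fe2+ chelation was measured by disruption of the o-phenanthroline–Fe2+ complex. O-phenanthroline (0.05% in methanol) and FeCl2 (0.1%) were mixed with the sample at various concentrations and held at room temperature for 20 min, then read at 510 nm. EDTA was the standard chelator. % chelation = (Acontrol−Asample)/Acontrol ×100, and IC50 came from plots of % chelation versus concentration. Triplicates.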
In the case of `CCOC(=O)C1C(=O)C=C(c2ccc(OC)cc2)CC1c1cccc([N+](=O)[O-])c1` (configuration not stated), the IC50 worked out at 1028 µg/mL (≈ 2600 µM).

For `CCOC(=O)C1C(=O)C=C(c2ccc(Br)cc2)CC1c1cccc([N+](=O)[O-])c1` (configuration not stated), the IC50 worked out at 1148.57 µg/mL (≈ 2590 µM).

Take `CCOC(=O)C1C(=O)C=C(c2ccc(OC)cc2OC)CC1c1cccc([N+](=O)[O-])c1` (configuration not stated): the half-maximal inhibitory concentration (IC50) turned out to be 1006.67 µg/mL (≈ 2370 µM).

As to `COc1ccc(C2=CC3=NNC(=O)C3C(c3cccc([N+](=O)[O-])c3)C2)c(OC)c1` (configuration not stated), the 50% inhibitory concentration (IC50) turned out to be 84.39 µg/mL (≈ 215 µM).

System in the next data set: not listed separately
Put plainly: Antioxidant activity assessed as DPPH radical scavenging activity after 30 mins by spectrophotometry.
Settings: not given
It is filed as physicochemical. The gist of the method: as §2
As for `CCOC(=O)C1C(=O)C=C(c2ccc(OC)cc2)CC1c1cccc([N+](=O)[O-])c1` (configuration not stated), the IC50 was found to be 196.5 µg/mL (≈ 497 µM).

For the compound `CCOC(=O)C1C(=O)C=C(c2ccc(Br)cc2)CC1c1cccc([N+](=O)[O-])c1` (configuration not stated), the IC50 was 409.1 µg/mL (≈ 921 µM).

On to `CCOC(=O)C1C(=O)C=C(c2ccc(OC)cc2OC)CC1c1cccc([N+](=O)[O-])c1` (configuration not stated), for which the concentration for half-maximal inhibition (IC50) worked out at 195.65 µg/mL (≈ 460 µM).

For `COc1ccc(C2=CC3=NNC(=O)C3C(c3cccc([N+](=O)[O-])c3)C2)c(OC)c1` (configuration not stated), the IC50 came out at 88.75 µg/mL (≈ 226 µM).

For another data set, the system named is Bacillus subtilis. Briefly: Antimicrobial activity against Bacillus subtilis NCIB 3610 assessed as zone of inhibition at 100 ug/ml by agar well diffusion method. To be noted: subsp. subtilis str. NCIB 3610. In kind it is functional. The gist of the method: as §1
`CCOC(=O)C1C(=O)C=C(c2ccc(OC)cc2)CC1c1cccc([N+](=O)[O-])c1` (configuration not stated): the outcome was inactive.

For the compound `CCOC(=O)C1C(=O)C=C(c2ccc(Br)cc2)CC1c1cccc([N+](=O)[O-])c1` (configuration not stated), the outcome was inactive.

As for `CCOC(=O)C1C(=O)C=C(c2ccc(OC)cc2OC)CC1c1cccc([N+](=O)[O-])c1` (configuration not stated), the result was inactive.

The same data set, now with this note: subsp. subtilis str. NCIB 3610, read-out: IZ.
As to `COc1ccc(C2=CC3=NNC(=O)C3C(c3cccc([N+](=O)[O-])c3)C2)c(OC)c1` (configuration not stated), the zone of inhibition at 100 µg/mL worked out at 9 mm.

The values are drawn from ChEMBL document CHEMBL3351380, “Antioxidant and antimicrobial studies on fused-ring pyrazolones and isoxazolones” (Bioorg Med Chem, 2014).
